# Data published in ChEMBL document CHEMBL3734675, “Synthesis, antimycobacterial and antibacterial activity of fluoroquinolone derivatives containing an 3-alkoxyimino-4-(cyclopropylanimo)methylpyrrolidine moiety” (2015).
# Tests used:
# Type in all cases: functional
# Staphylococcus aureus [1] = assay: Antibacterial activity against methicillin-sensitive Staphylococcus aureus 14-4 after 18 to 24 hrs by two-fold serial dilution method
# Summary of the method: (§1)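 Twofold serial dilution in agar media against Gram-positive and Gram-negative strains. Plates incubated at 35 °C for 18–24 h. MIC read as the lowest compound concentration giving complete inhibition of bacterial growth.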
# Pseudomonas aeruginosa [2] = assay: Antibacterial activity against Pseudomonas aeruginosa 14-16 after 18 to 24 hrs by two-fold serial dilution method; summary of the method: as §1
# Enterococcus faecium [3] = assay: Antibacterial activity against Enterococcus faecium 14-5 after 18 to 24 hrs by two-fold serial dilution method; summary of the method: as §1
# [4] = test system: Staphylococcus epidermidis; assay: Antibacterial activity against methicillin-resistant Staphylococcus epidermidis 14-39 after 18 to 24 hrs by two-fold serial dilution method
# Summary of the method: (§2)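 Agar media, standard twofold serial dilution. MIC is the lowest concentration giving complete inhibition of bacterial growth after incubation at 35 °C for 18–24 h. Ciprofloxacin and levofloxacin were run as comparators.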
# Escherichia coli [5] = assay: Antibacterial activity against Escherichia coli ATCC 25922 after 18 to 24 hrs by two-fold serial dilution method; summary of the method: as §1
# Enterococcus faecalis [6] = assay: Antibacterial activity against Enterococcus faecalis 14-1 after 18 to 24 hrs by two-fold serial dilution method; summary of the method: as §1
# Staphylococcus aureus [7] = assay: Antibacterial activity against methicillin-sensitive Staphylococcus aureus 14-3 after 18 to 24 hrs by two-fold serial dilution method; summary of the method: as §1
# Klebsiella pneumoniae [8] = assay: Antibacterial activity against Klebsiella pneumoniae 14-1 after 18 to 24 hrs by two-fold serial dilution method; summary of the method: as §1
# Klebsiella pneumoniae [9] = assay: Antibacterial activity against extended-spectrum beta-lactamase producing Klebsiella pneumoniae 14-17 after 18 to 24 hrs by two-fold serial dilution method; summary of the method: as §1
# Klebsiella pneumoniae [10] = assay: Antibacterial activity against extended-spectrum beta-lactamase producing Klebsiella pneumoniae 14-19 after 18 to 24 hrs by two-fold serial dilution method; summary of the method: as §1
# Escherichia coli [11] = assay: Antibacterial activity against Escherichia coli 14-2 after 18 to 24 hrs by two-fold serial dilution method; summary of the method: as §1
# [12] = test system: Staphylococcus epidermidis; assay: Antibacterial activity against methicillin-resistant Staphylococcus epidermidis 14-22 after 18 to 24 hrs by two-fold serial dilution method; summary of the method: as §2
# Pseudomonas aeruginosa [13] = assay: Antibacterial activity against Pseudomonas aeruginosa ATCC 27853 after 18 to 24 hrs by two-fold serial dilution method; summary of the method: as §1
# Enterococcus faecalis [14] = assay: Antibacterial activity against Enterococcus faecalis 14-2 after 18 to 24 hrs by two-fold serial dilution method; summary of the method: as §1
# Enterococcus faecium [15] = assay: Antibacterial activity against Enterococcus faecium 14-6 after 18 to 24 hrs by two-fold serial dilution method; summary of the method: as §1
# Klebsiella pneumoniae [16] = assay: Antibacterial activity against extended-spectrum beta-lactamase producing Klebsiella pneumoniae 14-18 after 18 to 24 hrs by two-fold serial dilution method; summary of the method: as §1
# Pseudomonas aeruginosa [17] = assay: Antibacterial activity against Pseudomonas aeruginosa 14-14 after 18 to 24 hrs by two-fold serial dilution method; summary of the method: as §1
# Klebsiella pneumoniae [18] = assay: Antibacterial activity against Klebsiella pneumoniae 14-4 after 18 to 24 hrs by two-fold serial dilution method; summary of the method: as §1
# Klebsiella pneumoniae [19] = assay: Antibacterial activity against Klebsiella pneumoniae 14-2 after 18 to 24 hrs by two-fold serial dilution method; summary of the method: as §1
# Escherichia coli [20] = assay: Antibacterial activity against Escherichia coli 14-1 after 18 to 24 hrs by two-fold serial dilution method; summary of the method: as §1
# Staphylococcus aureus [21] = assay: Antibacterial activity against methicillin-sensitive Staphylococcus aureus 14-1 after 18 to 24 hrs by two-fold serial dilution method; summary of the method: as §1
# Escherichia coli [22] = assay: Antibacterial activity against extended-spectrum beta-lactamase producing Escherichia coli 14-2 after 18 to 24 hrs by two-fold serial dilution method; summary of the method: as §1
# [23] = test system: Staphylococcus epidermidis; assay: Antibacterial activity against methicillin-resistant Staphylococcus epidermidis 14-37 after 18 to 24 hrs by two-fold serial dilution method; summary of the method: as §2
# Streptococcus pneumoniae = assay: Antibacterial activity against methicillin-resistant Streptococcus pneumoniae ATCC 19615 after 18 to 24 hrs by two-fold serial dilution method; summary of the method: as §2
# Staphylococcus aureus [24] = assay: Antibacterial activity against methicillin-resistant Staphylococcus aureus 14-5 after 18 to 24 hrs by two-fold serial dilution method; summary of the method: as §2
# Enterococcus faecium [25] = assay: Antibacterial activity against Enterococcus faecium 14-2 after 18 to 24 hrs by two-fold serial dilution method; summary of the method: as §1
# Staphylococcus aureus [26] = assay: Antibacterial activity against Staphylococcus aureus CMCC 26003 after 18 to 24 hrs by two-fold serial dilution method; summary of the method: as §1
# Escherichia coli [27] = assay: Antibacterial activity against extended-spectrum beta-lactamase producing Escherichia coli 14-1 after 18 to 24 hrs by two-fold serial dilution method; summary of the method: as §1
# [28] = test system: Staphylococcus epidermidis; assay: Antibacterial activity against methicillin-sensitive Staphylococcus epidermidis 14-2 after 18 to 24 hrs by two-fold serial dilution method; summary of the method: as §1
# [29] = test system: Staphylococcus epidermidis; assay: Antibacterial activity against methicillin-resistant Staphylococcus epidermidis 14-21 after 18 to 24 hrs by two-fold serial dilution method; summary of the method: as §2
# Staphylococcus aureus [30] = assay: Antibacterial activity against methicillin-resistant Staphylococcus aureus 14-4 after 18 to 24 hrs by two-fold serial dilution method; summary of the method: as §2
# Pseudomonas aeruginosa [31] = assay: Antibacterial activity against Pseudomonas aeruginosa 14-15 after 18 to 24 hrs by two-fold serial dilution method; summary of the method: as §1
# Pseudomonas aeruginosa [32] = assay: Antibacterial activity against Pseudomonas aeruginosa 14-9 after 18 to 24 hrs by two-fold serial dilution method; summary of the method: as §1
# Klebsiella pneumoniae [33] = assay: Antibacterial activity against Klebsiella pneumoniae 14-3 after 18 to 24 hrs by two-fold serial dilution method; summary of the method: as §1
# [34] = test system: Mycobacterium tuberculosis; assay: Antimycobacterial activity against Mycobacterium tuberculosis H37Rv ATCC 27294 incubated for 7 days by microplate Alamar Blue assay; conditions: H37Rv ATCC 27294, 168 h
# Summary of the method: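 Fluorescence read-out. MIC is the lowest concentration that reduces fluorescence by at least 90% relative to the mean of replicate bacterium-only controls. Isoniazid and rifampicin were included as reference drugs.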
SMILES,MIC (Staphylococcus aureus [1]) [µg/mL],MIC (Pseudomonas aeruginosa [2]) [µg/mL],MIC (Enterococcus faecium [3]) [µg/mL],MIC [4] [µg/mL],MIC (Escherichia coli [5]) [µg/mL],MIC (Enterococcus faecalis [6]) [µg/mL],MIC (Staphylococcus aureus [7]) [µg/mL],MIC (Klebsiella pneumoniae [8]) [µg/mL],MIC (Klebsiella pneumoniae [9]) [µg/mL],MIC (Klebsiella pneumoniae [10]) [µg/mL],MIC (Escherichia coli [11]) [µg/mL],MIC [12] [µg/mL],MIC (Pseudomonas aeruginosa [13]) [µg/mL],MIC (Enterococcus faecalis [14]) [µg/mL],MIC (Enterococcus faecium [15]) [µg/mL],MIC (Klebsiella pneumoniae [16]) [µg/mL],MIC (Pseudomonas aeruginosa [17]) [µg/mL],MIC (Klebsiella pneumoniae [18]) [µg/mL],MIC (Klebsiella pneumoniae [19]) [µg/mL],MIC (Escherichia coli [20]) [µg/mL],other results
CO/N=C1/CN(c2nc3c(cc2F)c(=O)c(C(=O)O)cn3-c2nc(N)c(F)cc2F)CC1CNC1CC1 (stereo not given),16,64,16,16,4,16,16,32,64,64,> 128,32,16,4,32,64,128,> 128,32,> 128,MIC (Staphylococcus aureus [21]): 16 µg/mL; MIC (Escherichia coli [22]): > 128 µg/mL; MIC [23]: 64 µg/mL; MIC (Streptococcus pneumoniae): 32 µg/mL; MIC (Staphylococcus aureus [24]): 16 µg/mL; MIC (Enterococcus faecium [25]): 32 µg/mL; MIC (Staphylococcus aureus [26]): 0.25 µg/mL; MIC (Escherichia coli [27]): 16 µg/mL; MIC [28]: 128 µg/mL; MIC [29]: 64 µg/mL; MIC (Staphylococcus aureus [30]): 64 µg/mL; MIC (Pseudomonas aeruginosa [31]): 128 µg/mL; MIC (Pseudomonas aeruginosa [32]): 32 µg/mL; MIC (Klebsiella pneumoniae [33]): > 128 µg/mL; MIC90 [34]: 24.3 µg/mL
CO/N=C1/CN(c2nc3c(cc2F)c(=O)c(C(=O)O)cn3C2CC2)CC1CNC1CC1 (stereo not given),8,32,16,16,0.5,64,4,128,16,32,> 128,16,16,0.5,32,16,32,> 128,128,> 128,MIC (Staphylococcus aureus [21]): 8 µg/mL; MIC (Escherichia coli [22]): > 128 µg/mL; MIC [23]: 32 µg/mL; MIC (Streptococcus pneumoniae): 4 µg/mL; MIC (Staphylococcus aureus [24]): 8 µg/mL; MIC (Enterococcus faecium [25]): 32 µg/mL; MIC (Staphylococcus aureus [26]): < 0.008 µg/mL; MIC (Escherichia coli [27]): 16 µg/mL; MIC [28]: > 128 µg/mL; MIC [29]: 16 µg/mL; MIC (Staphylococcus aureus [30]): > 128 µg/mL; MIC (Pseudomonas aeruginosa [31]): 32 µg/mL; MIC (Pseudomonas aeruginosa [32]): 8 µg/mL; MIC (Klebsiella pneumoniae [33]): 128 µg/mL; MIC90 [34]: 0.44 µg/mL
CCO/N=C1/CN(c2nc3c(cc2F)c(=O)c(C(=O)O)cn3[C@@H]2C[C@@H]2F)CC1CNC1CC1 (stereo not given in full),8,32,16,32,0.03,32,4,32,32,64,> 128,8,16,0.125,32,32,32,128,32,128,MIC (Staphylococcus aureus [21]): 4 µg/mL; MIC (Escherichia coli [22]): 128 µg/mL; MIC [23]: 16 µg/mL; MIC (Streptococcus pneumoniae): 1 µg/mL; MIC (Staphylococcus aureus [24]): 8 µg/mL; MIC (Enterococcus faecium [25]): 4 µg/mL; MIC (Staphylococcus aureus [26]): < 0.008 µg/mL; MIC (Escherichia coli [27]): 16 µg/mL; MIC [28]: 64 µg/mL; MIC [29]: 16 µg/mL; MIC (Staphylococcus aureus [30]): 16 µg/mL; MIC (Pseudomonas aeruginosa [31]): 32 µg/mL; MIC (Pseudomonas aeruginosa [32]): 8 µg/mL; MIC (Klebsiella pneumoniae [33]): 128 µg/mL; MIC90 [34]: 0.72 µg/mL
CCO/N=C1/CN(c2nc3c(cc2F)c(=O)c(C(=O)O)cn3-c2nc(N)c(F)cc2F)CC1(C)CNC1CC1 (stereo not given),4,> 128,128,64,32,64,16,> 128,> 128,> 128,128,128,128,8,64,> 128,128,> 128,> 128,> 128,MIC (Staphylococcus aureus [21]): 32 µg/mL; MIC (Escherichia coli [22]): > 128 µg/mL; MIC [23]: 128 µg/mL; MIC (Streptococcus pneumoniae): 16 µg/mL; MIC (Staphylococcus aureus [24]): 64 µg/mL; MIC (Enterococcus faecium [25]): 128 µg/mL; MIC (Staphylococcus aureus [26]): 0.5 µg/mL; MIC (Escherichia coli [27]): 64 µg/mL; MIC [28]: 128 µg/mL; MIC [29]: 64 µg/mL; MIC (Staphylococcus aureus [30]): 64 µg/mL; MIC (Pseudomonas aeruginosa [31]): 128 µg/mL; MIC (Pseudomonas aeruginosa [32]): 64 µg/mL; MIC (Klebsiella pneumoniae [33]): > 128 µg/mL; MIC90 [34]: 27.7 µg/mL
CO/N=C1/CN(c2nc3c(cc2F)c(=O)c(C(=O)O)cn3-c2nc(N)c(F)cc2F)CC1(C)CNC1CC1 (stereo not given),8,> 128,128,128,16,128,16,> 128,> 128,> 128,128,32,128,8,64,> 128,> 128,> 128,> 128,> 128,MIC (Staphylococcus aureus [21]): 16 µg/mL; MIC (Escherichia coli [22]): > 128 µg/mL; MIC [23]: 64 µg/mL; MIC (Streptococcus pneumoniae): 4 µg/mL; MIC (Staphylococcus aureus [24]): 32 µg/mL; MIC (Enterococcus faecium [25]): 64 µg/mL; MIC (Staphylococcus aureus [26]): 0.25 µg/mL; MIC (Escherichia coli [27]): 128 µg/mL; MIC [28]: 128 µg/mL; MIC [29]: 128 µg/mL; MIC (Staphylococcus aureus [30]): 32 µg/mL; MIC (Pseudomonas aeruginosa [31]): 128 µg/mL; MIC (Pseudomonas aeruginosa [32]): 128 µg/mL; MIC (Klebsiella pneumoniae [33]): > 128 µg/mL; MIC90 [34]: 15.6 µg/mL
